Test results as given in PMC7380323 (ACS chemical neuroscience, 2020).
Read-outs that look alike come from different tables or passages of the source.

Columns and labels:
Mouse microglia [1] = format: cell-based
[2] = system: HMC3 human microglia cells; format: cell-based; details: −80 mV
[3] = system: immortalized mouse microglia cells; assay: Automated patch clamp, GABA current response in immortalized mouse microglia; format: cell-based
[4] = system: immortalized human microglia cells; assay: Automated patch clamp, GABA current response in immortalized human microglia; format: cell-based
Mouse microglia [5] = assay: Cell viability; format: cell-based; details: for Cell viability (%) Mouse microglia 50 μM: CellTiter-Glo
RAW macrophages [6] = assay: Inhibition of NO production; format: cell-based, mouse; details: 24 h, IFNγ/LPS activated, 1 μM GABA
Procedure, shortened: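 RAW264.7 murine macrophages were grown in DMEM/high glucose with 10% heat-inactivated FBS, penicillin/streptomycin and Normocin at 37°C and 5% CO2, and passaged by scraping. […] After about 24 h at 37°C, nitrite in the supernatant was measured by Griess assay (absorbance 530 nm).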

RAW macrophages [7] = assay: Cell viability; format: cell-based, mouse; details: CellTiter-Glo
κ-opioid receptor = details: cited from earlier work
Swiss Webster mice [8] = assay: Rotarod test; format: in vivo, mouse; details: 5 mg/kg
Swiss Webster mice [9] = assay: Formalin test; format: in vivo, mouse; details: 30 mg/kg orally
Procedure, shortened: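 Test compounds given orally four days before 2% formalin was injected into the right hind paw of Swiss Webster mice.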

## NCCCC(=O)O [GABA, γ-aminobutyric acid]
Mouse microglia [1]; 1 μM, Griess assay after 14 h
  secreted NO levels of activated microglia: no effect
[2]
  maximum negative current response for 1 mM GABA: 746 pA
[3]
  maximum current response for 1 mM GABA: 1514 pA
[4]
  maximum current response for 1 mM GABA: 1245 pA

## C#Cc1ccc2c(c1)C(c1ccccn1)=NCc1c(-c3cnco3)ncn1-2 [KRM-II-81]
Mouse microglia [1]
  Inhibition of NO production (%) Mouse microglia 50 μM: 0 ± 1%
Mouse microglia [5]
  Cell viability (%) Mouse microglia 50 μM: 100 ± 5%

## C#Cc1ccc2c(c1)C(c1ccccc1F)=N[C@H](C)c1c(C(=O)NC)ncn1-2 [MP-III-022]
Mouse microglia [1]
  Inhibition of NO production (%) Mouse microglia 10 μM: 36 ± 6%
  Inhibition of NO production (%) Mouse microglia 50 μM: 60 ± 12%
Mouse microglia [5]
  Cell viability (%) Mouse microglia 50 μM: 86 ± 2%
RAW macrophages [6]; 10 μM
  Inhibition of NO production (%) RAW macrophages 10 μM: 9 ± 5%
RAW macrophages [6]; 50 μM
  Inhibition of NO production (%) RAW macrophages 50 μM: 51 ± 7%
RAW macrophages [7]
  Cell viability (%) RAW macrophages 50 μM: 100 ± 11%

## CN1CCc2cc3c(cc2[C@H]1[C@@H]1OC(=O)c2c1ccc1c2OCO1)OCO3 [bicuculline]
Mouse microglia [1]; antagonist 100 μM, with GABA, 14 h
  reversal of the NO effect of 50 μM MP-IV-010 by antagonist: did not reverse

## CNC1=Nc2ccc(Cl)cc2C(c2ccccc2)=[N+]([O-])C1 [chlordiazepoxide]
κ-opioid receptor
  affinity for the κ-opioid receptor (in words): micromolar affinities

## C[C@@H]1C[C@H]2[C@@H]3CCC4=CC(=O)C=C[C@]4(C)[C@@]3(F)[C@@H](O)C[C@]2(C)[C@@]1(O)C(=O)CO [dexamethasone]
Mouse microglia [1]; 100 nM, Griess assay after 14 h
  NO production of activated microglia: reduced NO production
Mouse microglia [5]; activated mouse microglia, concentrations as in the NO experiments
  cytotoxicity / cell viability in the antagonist experiments (CellTiter-Glo): without cell toxicity

## CN1C(=O)CN=C(c2ccccc2)c2cc(Cl)ccc21 [diazepam]
κ-opioid receptor
  affinity for the κ-opioid receptor (in words): micromolar affinities
Swiss Webster mice [8]
  sedation on the rotarod: sedating

## CCOC(=O)c1ncn2c1CN(C)C(=O)c1cc(F)ccc1-2 [flumazenil]
Mouse microglia [1]
  reversal of the NO effect of 50 μM MP-IV-010 by antagonist: did not reverse

## CC(C(=O)O)c1cccc(C(=O)c2ccccc2)c1 (stereo not drawn) [ketoprofen]
Swiss Webster mice [9]
  antinociceptive effect in the formalin test compared with GL-IV-03 10 mg/kg: similar

## Cc1ncc2n1-c1ccc(Cl)cc1C(c1ccccc1F)=NC2 [midazolam]
κ-opioid receptor
  affinity for the κ-opioid receptor (in words): micromolar affinities

## Oc1ccc2c3c1O[C@H]1c4[nH]c5c(c4C[C@@]4(O)[C@@H](C2)N(CC2CC2)CC[C@]314)C[C@@]1(O)[C@H]2Cc3ccc(O)c4c3[C@@]1(CCN2CC1CC1)[C@H]5O4 [norbinaltorphimine]
Mouse microglia [1]; antagonist 30 μM, 14 h
  reversal of the NO effect of 50 μM MP-IV-010 by antagonist: reversed

## SM-21
Mouse microglia [1]; antagonist 30 μM, 14 h
  reversal of the NO effect of 50 μM MP-IV-010 by antagonist: no reversal

## picrotoxin
Mouse microglia [1]; antagonist 50 μM, with GABA, 14 h
  reversal of the NO effect of 50 μM MP-IV-010 by antagonist: did not reverse
